Results reported in ChEMBL document CHEMBL5126632, “Balancing Affinity, Selectivity, and Cytotoxicity of Hydrazone-Based G-Quadruplex Ligands for Activation of Interferon β Genes in Cancer Cells” (J Med Chem, 2022).
Activity calls are given as the source filed them. The calls are words filed in the database; no cut-off is given here.

Columns and labels:
[1] = tested on: Quadruplex DNA; assay: Stabilization of c-myc G4 quadruplex d(TTAGGGTTAGGGTTAGGGTTAGGGTT) DNA (unknown origin) assessed as thermal stability by measuring difference in melting temperature t1/2 by circular dichroism spectroscopy (reference value: 72 +/- 0.5 degC); format: nucleic-acid assay
[2] = tested on: U2OS; assay: Induction of DNA damage in human U2OS cells assessed as increase in gammaH2AX phosphorylation at S139 incubated for 24 hrs by immunofluorescence microscopy; format: functional, cell-based; details: read-out: IC50 (the source's name)
Procedure, shortened: (§1)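 U2OS cells treated 24 h. Fixed with 4% formaldehyde, permeabilized with 0.5% Triton X-100, blocked with 8% BSA, stained with anti-γH2AX (1:500) and Alexa Fluor 594 secondary, DAPI counterstain. Fluorescence microscopy signal quantified as fold over untreated.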

[3] = tested on: Quadruplex DNA; assay: Stabilization of human Tel26 G4 quadruplex DNA assessed as thermal stability by measuring difference in melting temperature t1/2 by circular dichroism spectroscopy; format: nucleic-acid assay
[4] = target: Quadruplex DNA; assay: Displacement of thiazole orange from c-kit2 G4 quadruplex d(CGGGCGGGCGCTAGGGAGGGT) DNA (unknown origin) assessed as relative affinity by fluorescent intercalator displacement assay; format: nucleic-acid assay
Procedure, shortened: (§2)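 G4 DNA at 0.25 μM with 0.5 μM thiazole orange in 5 mM potassium phosphate pH 7.0 containing 20 mM KCl (LiCl for c-myc), 20 °C. Ligand titrated from 0.5 to 20 molar equiv with 3 min equilibration per addition. Excitation 485 nm, emission 500–650 nm. %displacement = 100 − (F/F0×100); DC50 is the concentration displacing 50% TO. Duplicate titrations.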

[5] = tested on: U2OS; assay: Cytotoxicity against human U2OS cells assessed as cell survival preincubated for 24 hrs with compound further incubated for 48 hrs in drug free medium by MTT assay; format: functional, cell-based
Procedure, shortened: (§3)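 Exponentially growing cells seeded and treated 24 h after seeding with increasing concentrations for 24 h. Cells then recovered 48 h in drug-free medium. MTT added for 1 h at 37 °C, formazan dissolved in DMSO, absorbance read at 540 nm. IC50 from linear regression. Means ± SEM of two independent experiments in triplicate.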

[6] = tested on: Quadruplex DNA; assay: Stabilization of F-c-kit1-T quadruplex DNA (unknown origin) by measuring difference in melting temperature t1/2 by FRET assay; format: nucleic-acid assay
Procedure, shortened: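 FRET melting of 0.2 μM prefolded FAM/TAMRA-labelled c-kit1 in 5 mM potassium phosphate pH 7.0 with 20 mM KCl, with ligand at 2 molar equiv. Unlabelled hairpin competitor added at 3 or 10 μM (15 or 50 equiv). FAM emission at 520 nm (excitation 492 nm) followed from 15 to 90 °C at 0.2 °C/min. ΔT1/2 versus no ligand. At least duplicate.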

[7] = target: Quadruplex DNA; assay: Binding affinity to c-kit2 G4 quadruplex d(CGGGCGGGCGCTAGGGAGGGT) DNA (unknown origin) assessed as dissociation constant by Microscale thermophoresis analysis; format: nucleic-acid assay
Procedure, shortened: (§4)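 MST with Cy5.5-labelled G4 oligonucleotide held at 20 nM, folded in 5 mM potassium phosphate pH 7.0 with 20 mM KCl plus 0.1% Tween. Ligand in 1:2 serial dilution mixed 1:1 with DNA, 20% DMSO final. Kd taken from binding curves.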

[8] = Stabilization of F-c-kit1-T (unknown origin) assessed as difference in melting temperature t1/2 in presence of d(CGC GAA TTC GCG TIT CGC GAA TTC GCG) DNA hairpin (unknown origin) measured at 1:50 G4 to hairpin DNA ratio by FRET assay
Procedure, shortened: (§5)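 FRET melting of 0.2 μM prefolded FAM/TAMRA dual-labelled c-kit1 G4 in 5 mM K phosphate pH 7.0 with 20 mM KCl. Ligand was added at 2 molar equiv, with unlabelled hairpin competitor at 3 or 10 μM final (15 or 50 equiv relative to G4). FAM emission was read at 520 nm (excitation 492 nm) while heating at 0.2 °C/min over 15–90 °C. ΔT1/2 is relative to no ligand; at least duplicate, averaged.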

[9] = tested on: MNMCA1; assay: Activation of IFN-beta in mouse MNMCA1 cells at 15 to 30 uM pretreated for 24 hrs followed by 48 hrs of drug recovery by ELISA; format: functional, cell-based; details: dose 15-30 µM, time 72.0 hrs
Procedure, shortened: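 MNMCA1 cells treated 24 h with compound at 15 or 30 μM, then 48 h recovery in fresh drug-free medium. IFN-B protein measured by ELISA in collected culture supernatants.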

[10] = target: Quadruplex DNA; assay: Binding affinity toc-myc G4 quadruplex d(TTAGGGTTAGGGTTAGGGTTAGGGTT) DNA (unknown origin) assessed as dissociation constant by Microscale thermophoresis analysis; format: nucleic-acid assay; procedure, shortened: as §4
[11] = Stabilization of F-c-kit1-T (unknown origin) assessed as difference in melting temperature t1/2 in presence of d(CGC GAA TTC GCG TIT CGC GAA TTC GCG) DNA hairpin (unknown origin) measured at 1:15 G4 to hairpin DNA ratio by FRET assay; procedure, shortened: as §5
[12] = Genotoxicity in mouse MNMCA1 cells assessed as induction of micronuclei formation measured after 24 hrs by DAPI staining based analysis; format: toxicity, cell-based; details: mnmca1, 24 h
[13] = target: Quadruplex DNA; assay: Displacement of thiazole orange from c-kit1 G4 quadruplex d(DNA AGGGAGGGCGCTGGGAGGAGGG) DNA (unknown origin) assessed as relative affinity by fluorescent intercalator displacement assay; format: nucleic-acid assay; procedure, shortened: as §2
[14] = tested on: Quadruplex DNA; assay: Stabilization of G4 quadruplex DNA in human U2OS cells assessed as BG4 foci formation by measuring fold increase in G4 structure at 10 uM by immunofluorescence microscopy; format: cell-based
Procedure, shortened: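 U2OS cells on coverslips treated for […]. Fixed in methanol/acetic acid 3:1, permeabilized with 0.1% Triton X-100, blocked in 2% milk. Stained with 0.5 μg BG4 for 2 h, then anti-FLAG and Alexa Fluor 488 secondary. Signal quantified as fold over untreated.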

[15] = Cytotoxicity against mouse MNMCA1 cells assessed as cell survival preincubated for 24 hrs with compound further incubated for 48 hrs in drug free medium by MTT assay; format: functional, cell-based; procedure, shortened: as §3
[16] = tested on: Quadruplex DNA; assay: Stabilization of c-kit2 G4 quadruplex d(CGGGCGGGCGCTAGGGAGGGT) DNA (unknown origin) assessed as thermal stability by measuring difference in melting temperature t1/2 by circular dichroism spectroscopy (reference value: 61.5 +/- 0.5 degC); format: nucleic-acid assay
[17] = tested on: Quadruplex DNA; assay: Stabilization of c-kit1 G4 quadruplex d(DNA AGGGAGGGCGCTGGGAGGAGGG) DNA (unknown origin) assessed as thermal stability by measuring difference in melting temperature t1/2 by circular dichroism spectroscopy (reference value: 54 +/- 0.5 degC); format: nucleic-acid assay
[18] = target: Quadruplex DNA; assay: Displacement of thiazole orange from c-myc G4 quadruplex d(TTAGGGTTAGGGTTAGGGTTAGGGTT) DNA (unknown origin) assessed as relative affinity by fluorescent intercalator displacement assay; format: nucleic-acid assay; procedure, shortened: as §2
[19] = Stabilization of d(CGC GAA TTC GCG TIT CGC GAA TTC GCG) DNA hairpin (unknown origin) assessed as thermal stability by measuring difference in melting temperature t1/2 by circular dichroism spectroscopy (reference value: 75.4 +/- 0.2 degC)
Procedure, shortened: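 CD melting of 15 μM annealed hairpin duplex in 5 mM K phosphate pH 7.0 with 20 mM KCl, with or without ligand at 2 molar equiv added to the folded DNA. The signal was followed at 252 nm from 20 to 100 °C at 1 °C/min, with T1/2 taken from a curve fit. ΔT1/2 is relative to DNA alone; duplicate runs, averaged.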

[20] = target: Quadruplex DNA; assay: Binding affinity to c-kit1 G4 quadruplex d(DNA AGGGAGGGCGCTGGGAGGAGGG) DNA (unknown origin) assessed as dissociation constant by Microscale thermophoresis analysis; format: nucleic-acid assay; procedure, shortened: as §4
[21] = tested on: U2OS; assay: Induction of DNA damage in human U2OS cells assessed as fold increase in gammaH2AX phosphorylation at […] by measuring fold change at 10 uM incubated for 24 hrs by immunofluorescence microscopy; format: functional; procedure, shortened: as §1
[22] = Genotoxicity in mouse MNMCA1 cells assessed as induction of micronuclei formation at 5 uM incubated for 24 hrs by measuring fold change by DAPI staining based analysis; format: toxicity, cell-based; details: mnmca1, 24 h

SMILES	ΔTm [1] [°C]	EC50 [2] [µM]	ΔTm [3] [°C]	IC50 [5] [µM]	ΔTm [6] [°C]	Kd [7] [µM]	ΔTm [8] [°C]	Kd [10] [µM]	ΔTm [11] [°C]	IC50 [15] [µM]	ΔTm [16] [°C]	ΔTm [17] [°C]	ΔTm [19] [°C]	Kd [20] [µM]	fold change (FC) [21]	fold change (FC) [22]	other results
Cc1ccc(-c2nc3ccn4c(/C=N/NC(=N)N)c(-c5ccccc5)nc4n3c2/C=N/NC(=N)N)cc1	16.9	46	4.8	46.8	25.4	0.04	19.2	1.5	22.2	38.5	> 30	18.2	1.3	0.03			IC50 [4]: 1.4 µM; Activity [9]: Active; fold change (FC) [12]: 0.4; IC50 [13]: 1.4 µM; fold change (FC) [14]: 2.4; IC50 [18]: 1.6 µM
OCc1c(-c2ccccc2)nc2n1ccc1nc(-c3ccccc3)c(/C=N/NC3=NCCN3)n12	1.7	24	2	24.5	8	2.5	8.4	37	7.8	12.1	14.7	7.1	1.3	8	1.55	2.5	
N=C(N)N/N=C/c1c(-c2ccccc2)nc2ccn3c(CO)c(-c4ccccc4)nc3n12	2.8	14	1.8	14.3	10	1.3	12.1	8	11.1	35.7	18.6	9.7	2.3	2	2.32	2.5	
